PTEN del growth – growth suppression of PTEN-null HCT116, primary screen, cell-based, CellTiter-Glo. HCT116 PTEN-null viability, 60 h; hits give low values. viability, % at 10 µM. hit rate 1.2% among 140,000;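 active = viability at or below a set limit, 4 SD under the median of all tested compounds, cut at about 3.7% in these data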;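 note: PTEN knockout HCT116 line with beta catenin targeted HCT116 as companion control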
HCT116 bCat-KO – primary screen for growth suppressors in beta-catenin knockout HCT116 cells (colon tumor, human) | hit rate 1.5% among 140,000 | viability, % at 10 µM | AID 818, 2007 | HCT116 beta-catenin knockout viability, CellTiter-Glo, 60 h; hits give low values;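 active = viability at or under a set limit, the compound median less 4 SD, cut at about 6% in these data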;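 note: 0% = Hyamine 1622 control at 20 µM and 100% = untreated cell control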
Lmaj promast – Leishmania major promastigote growth inhibition, primary screen; Leishmania major promastigotes, resazurin fluorescence viability; inhibition, % at 10 µM; hit rate 9% among 200,000; in the data active = inhibition above about 50%;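 note: promastigotes grown with compound for 44 hours at 28 °C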
Autophagy HCS – autophagy modulators in MEF cells, primary screen, imaging, high-content, MEF GFP-LC3; MEF GFP-LC3 puncta imaging; test concentration mostly 10 µM; calls only at 10 µM (by protocol); hit rate 0.98% among 190,000; AID 463193, 2010;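 active = percentage of spot-positive cells more than 3 SD above its plate mean, without a fluorescence outlier flag or 80% toxicity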;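 note: spot-positive cell cutoff set from DMSO-treated cells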
Dynein cargo inh – inhibitors of GR-EGFP nuclear translocation, primary screen, dynein cargo transport inhibitor project, imaging, high-content, 3617.4 mouse cells; test concentration mostly 20 µM; stimulated with dexamethasone, 1 µM; hits give low values; z-score, hits read low; hit rate 0.47% among 220,000;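 active = plate z-score of nuclear minus cytoplasmic receptor signal below a set negative limit, without overly bright fluorescence or cell loss, cut at about -3.5 in these data, passing the limit was not always enough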;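 note: z-score of nuclear minus cytoplasmic ring GR-EGFP intensity difference per well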
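Buffer or medium: Induction medium lacking tetracycline, stripped serum | Also added: Dexamethasone agonist, 1.0 µM final, for 30 min | Timing: 48 h induction, 1 h compound, 30 min dex at 37 °C | Detection: Formaldehyde fixation, Hoechst nuclear stain, 10x automated fluorescence imaging | Measure: Nuclear versus cytoplasmic GR-EGFP signal, averaged per well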
An asterisk follows results filed as active; i = inactive; x = not tested or not shown; + = active, no number. An excerpt weighted towards active compounds, which were near 9.2% of everything screened.

SMILES	PTEN del growth	HCT116 bCat-KO	Lmaj promast	Autophagy HCS	Dynein cargo inh
N#Cc1c(-c2ccccc2F)cc(C2CC2)nc1SCC(=O)c1cccs1	74.4	83.1	3.3	+	-0.94
COc1cc(Nc2nc(SCC#N)nc3ccccc23)cc(OC)c1OC	91.1	97.0	53.4*	i	-0.416
O=C(Nc1ccc(Br)cc1)c1ccc(Br)c(S(=O)(=O)Nc2cccnc2)c1	88.6	88.1	72.7*	i	0.676
CCOC(=O)Cc1csc(NC(=S)NC(=O)c2ccc([N+](=O)[O-])cc2)n1	98.7	92.6	74.7*	i	1.05
Cc1c(C(=O)O)cccc1-n1c(C)cc(/C=N/NC(=O)c2cc3ccccc3o2)c1C	103.3	96.2	56.3*	i	1.07
O=C(Nc1ncccn1)C1c2ccccc2Oc2ccccc21	92.8	85.7	55.2*	i	0.215
O=C(c1ccc([N+](=O)[O-])cc1)N1CCSC1c1ccc(Br)cc1 (stereo not given)	x	x	5.1	i	-1.02
CCOc1ccccc1Nc1ccnc2cc(Cl)ccc12	x	x	52.8*	i	-0.0747
CCOC(=O)C1=C(CSc2nc(-c3ccncc3)ccc2C#N)OC(N)=C(C#N)C1c1cccnc1 (stereo not given)	98.8	107.8	-5.1	i	-1.55
CCCCCCn1c2c(c(=N)c3c1CCC3)CCC2	6.5	5.2*	100.5*	i	-0.48
O=C(Nc1ccccc1Cl)c1ccccc1Oc1ccc(C(F)(F)F)cc1[N+](=O)[O-]	69.2	76.2	79.4*	i	2.68
CCn1c2c(c(=N)c3c1CCC3)CCC2	79.3	70.5	32.5	i	-0.268
COc1cccc(-n2c(CN3CCN(Cc4ccccc4)CC3)nc3ccc([N+](=O)[O-])cc3c2=O)c1	64.8	74.1	76.5*	i	-0.114
O=S(=O)(Nc1cccc2c1ccc1cccn12)c1cccs1	48.6	51.9	-3.4	i	-0.13
O=C(OCc1ccc2c(c1)OCO2)c1ccc(S(=O)(=O)N2CCCC2)cc1	88.5	97.2	-4.7	i	-0.691
CCOC(=O)c1oc2ccc(S(=O)(=O)n3nc(-c4cc(OC)c(OC)c(OC)c4)cc3N)cc2c1C	x	x	64.1*	i	1.34
COc1ccc(-c2cc(C(F)(F)F)n3nc(C(=O)NCCCn4ccnc4)cc3n2)cc1	88.2	89.1	90.4*	i	-0.0647
Clc1ccc(COc2ccccc2CNCc2cccnc2)cc1	62.6	60.0	98.8*	i	-0.653
CCCCC(=O)Nc1cc(C(=O)NCCc2ccccc2)ccc1Cl	78.6	74.8	3.2	i	1.58
COC(=O)CN1C(=S)N(C)C(=O)/C1=C/c1cccs1	x	x	3.3	i	0.799
O=C1OCCC1Sc1nnc(-c2cccnc2)n1-c1ccccc1F (stereo not given)	x	x	-2.4	i	0.616
CC(=O)NC(Cc1ccccc1C)C(=O)NC1CCN(C(=O)c2ccc(C)cc2)CC1 (stereo not given)	x	x	-3.8	+	1.27
OC1(c2cccc(C(F)(F)F)c2)CCN(Cc2nnnn2Cc2ccccc2)CC1	x	x	18.3	i	-1.16
Cc1ccc(C(=O)C(C)[n+]2cccc(C(N)=O)c2)cc1 (stereo not given)	x	x	-12.2	i	0.0835
Cn1c2ccccc2c(=O)c2c(=O)n(Cc3ccco3)c(-c3ccc(Cl)cc3Cl)nc21	x	x	x	x	-2.4
SMILES	PTEN del growth	HCT116 bCat-KO	Lmaj promast	Autophagy HCS	Dynein cargo inh
COc1cc(NC(=O)C2=C(N3CCOCC3)/C(=C\c3ccc(N(C)C)cc3)CCC2)cc(OC)c1OC	17.2	18.3	98.0*	i	-1.89
CC(C)(O)C(O)COc1c2ccoc2cc2oc(=O)ccc12 (stereo not given)	x	x	-5.2	i	-0.847
COc1ccc(-c2cn3cc(C)ccc3n2)cc1Br	70.9	68.7	84.1*	i	-1.11
CCCCC(=O)C1CCN(Cc2ccccc2)CC1	93.0	104.9	66.9*	i	-1.41
Cc1cccc(CN2CCN(Cc3cccc(-n4cccn4)c3)CC2CCO)n1 (stereo not given)	x	x	-3.6	+	-0.499
COc1ccc2nc(C)cc(Sc3nc4ccccc4s3)c2c1	x	x	x	x	-1.89
CCOC(=O)N1CCN(CCC(=O)Nc2ccc(OC(F)(F)F)cc2)CC1	88.1	89.7	91.6*	i	0.622
COc1ccc(S(=O)(=O)N2CCCCCC2)cc1NC(=O)c1c2c(nc3ccccc13)CCN(Cc1ccccc1)C2	76.7	74.3	53.5*	i	-0.203
Cc1ccc2nc(NC(=O)CCCc3nc4ccccc4s3)sc2c1	x	101.6	90.5*	i	1.22
CCCCN1CN=C(Nc2nc3ccccc3o2)NC1	91.1	102.0	-0.6	i	0.657

Screens (PubChem)
